Source: ChEMBL document CHEMBL1134627, “Synthesis of novel, potent, diol-based HIV-1 protease inhibitors via intermolecular pinacol homocoupling of (2S)-2-benzyloxymethyl-4-phenylbutanal” (J Med Chem, 2001)

Columns and labels:
MT4 [1] = assay: Inhibitory activity against MT-4 cells, in the presence of human serum; type: functional; details: read-out: ED50 (the source's name)
Method in brief: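 HIV cytopathic assay in MT-4 cells run in the presence of 40% human serum, with viability read out using the vital dye XTT. ED50 was calculated from the percent cytoprotection.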

MT4 [2] = assay: Inhibitory activity against MT-4 cells; type: functional; details: Homo sapiens, read-out: ED50 (the source's name)
Method in brief: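 HIV-induced cytopathic effect measured in MT-4 cells, with cell viability read out using the vital dye XTT. ED50 was calculated from the percent cytoprotection for each compound.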

[3] = target: Human immunodeficiency virus type 1 protease (Human immunodeficiency virus 1, UniProt Q72874); assay: Inhibitory activity against HIV-1 protease (Escherichia coli)
Method in brief: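 Recombinant HIV-1 protease, cloned and expressed in E. coli. Ki values were determined with a fluorometric assay.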

SMILES | EC50 (MT4 [1]) | EC50 (MT4 [2]) | Ki [3]
CNC(=O)[C@@H](NC(=O)[C@H](CCc1ccccc1)[C@@H](O)[C@H](O)[C@@H](CCc1ccccc1)C(=O)N[C@H](C(=O)NC)C(C)C)C(C)C | 1400 nM | 1900 nM | 0.4 nM
CNC(=O)[C@@H](NC(=O)[C@H](CCc1ccccc1)[C@H](O)[C@H](O)[C@@H](CCc1ccccc1)C(=O)N[C@H](C(=O)NC)C(C)C)C(C)C | > 10000 nM | > 10000 nM | 112 nM
O=C(NC1c2ccccc2C[C@H]1O)[C@H](CCc1ccccc1)[C@@H](O)[C@H](O)[C@@H](CCc1ccccc1)C(=O)N[C@H]1c2ccccc2C[C@H]1O (some centres not stated) | 390 nM | 93 nM | 1.1 nM
O=C(NC1c2ccccc2C[C@H]1O)[C@H](OCc1ccccc1)[C@H](O)[C@@H](O)[C@@H](OCc1ccccc1)C(=O)N[C@H]1c2ccccc2C[C@H]1O (some centres not stated) | 1500 nM | 96 nM | 0.6 nM
O=C(NC1c2ccccc2C[C@H]1O)[C@H](CCc1ccccc1)[C@H](O)[C@H](O)[C@@H](CCc1ccccc1)C(=O)N[C@H]1c2ccccc2C[C@H]1O (some centres not stated) | 15000 nM | > 10000 nM | 28 nM
CNC(=O)[C@@H](NC(=O)[C@H](OCc1ccccc1)[C@H](O)[C@@H](O)[C@@H](OCc1ccccc1)C(=O)N[C@H](C(=O)NC)C(C)C)C(C)C | 34000 nM | 1300 nM | –
